≈ marks a conversion by molar mass, not a printed value. Calls of active or inactive are those of the source. No cut-off for these calls is given here.
Tests used:
SW-1736 = experiment: Growth inhibition of human SW1736 cells after 48 hrs by sulforhodamine B assay; format: functional; settings: SW-1736, 48 h
HUVEC [1] = experiment: Antiangiogenic activity in HUVEC assessed as reduction of number of junctions at 0.001 ug/ml after 24 hrs by matrigel assay relative to control; format: functional; settings: Homo sapiens
Summary of the method: (§1)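 Commercial HUVECs grown in EGM-2 were seeded at 2 × 10⁵ cells/mL onto Matrigel, which had been polymerized 15 min at rt and then 30 min at 37 °C, per NCI DTP protocol. Compound was added and cells were incubated 24 h, then imaged by inverted microscopy. Cord length and junction number were scored against untreated control on a scale from − (none) to +++ (same as control), with ++ = 50% of control.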

HUVEC [2] = experiment: Antiangiogenic activity in HUVEC assessed as reduction of cord length at 0.0001 ug/ml after 24 hrs by matrigel assay relative to control; format: functional, Homo sapiens; set-up: scale not given: the % may be the effect or the level left
Summary of the method: (§2)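 Matrigel was polymerised in wells (15 min rt, then 30 min 37 °C). HUVECs (2 × 10⁵ cells/mL) were added with compound and incubated 24 h, then imaged by inverted microscope. Cord length and junction number were scored semi-quantitatively versus untreated control (− none to +++ same as control).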

[3] = Displacement of [3H]colchicine from tubulin at 10 uM after 10 mins
Summary of the method: (§3)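 [³H]colchicine binding: 1.0 μM tubulin with 5.0 μM [³H]colchicine and compound, incubated 10 min at 37 °C. The tubulin–colchicine complex was separated from unbound label by retention on DEAE-cellulose filters. Result is inhibition of radiolabel binding.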

NCI-H460 = experiment: Growth inhibition of human NCI-H460 cells after 48 hrs by sulforhodamine B assay; format: functional; settings: NCI-H460, 48 h
Summary of the method: (§4)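 NCI sulforhodamine B assay. Cells were seeded in 5% FBS/RPMI-1640 and incubated 24 h. Serial compound dilutions were then added for 48 h. Cells were fixed with trichloroacetic acid, stained with SRB and read by microplate reader. GI50 is the concentration giving 50% reduction in net protein increase, calculated from optical density data.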

MCF7 = experiment: Growth inhibition of human MCF7 cells after 48 hrs by sulforhodamine B assay; format: functional; settings: MCF7, 48 h; summary of the method: as §4
[4] = Inhibition of purified tubulin assembly after 20 mins
Summary of the method: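 Purified tubulin at 10 μM in 0.8 M monosodium glutamate (pH 6.6), 0.4 mM GTP and 4% (v/v) DMSO, with varying compound concentrations. Extent of assembly was measured after 20 min at 30 °C.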

HUVEC [5] = experiment: Antiangiogenic activity in HUVEC assessed as cell growth at 0.00001 ug/ml after 24 hrs by sulforhodamine B assay relative to control; format: functional; settings: Homo sapiens, read-out: Activity
[6] = Growth inhibition of human KAT4 cells after 48 hrs by sulforhodamine B assay; format: functional; settings: KAT-4, 48 h
DU-145 = experiment: Growth inhibition of human DU145 cells after 48 hrs by sulforhodamine B assay; format: functional; settings: DU-145, 48 h; summary of the method: as §4
HUVEC [7] = experiment: Antiangiogenic activity in HUVEC assessed as reduction of number of junctions at 0.0001 ug/ml after 24 hrs by matrigel assay relative to control; format: functional, Homo sapiens; set-up: scale not given: the % may be the effect or the level left; summary of the method: as §2
HUVEC [8] = experiment: Antiangiogenic activity in HUVEC assessed as cell growth inhibition after 48 hrs by sulforhodamine B assay; format: functional, cell-based; settings: Homo sapiens
Summary of the method: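 HUVECs were grown in EGM-2 medium and tested with the standard SRB growth assay following NCI Developmental Therapeutics Program Matrigel antiangiogenesis protocols. IC50 (concentration causing 50% inhibition) was calculated from plotted data.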

HUVEC [9] = experiment: Antiangiogenic activity in HUVEC assessed as reduction of cord length at 0.01 ug/ml after 24 hrs by matrigel assay relative to control; format: functional; settings: Homo sapiens; summary of the method: as §1
HUVEC [10] = experiment: Antiangiogenic activity in HUVEC assessed as reduction of cord length at 0.001 ug/ml after 24 hrs by matrigel assay relative to control; format: functional; settings: Homo sapiens; summary of the method: as §1
HUVEC [11] = experiment: Antiangiogenic activity in HUVEC assessed as cell growth at 0.01 ug/ml after 24 hrs by sulforhodamine B assay relative to control; format: functional, Homo sapiens; settings: Homo sapiens, HUVEC, 24 h; read-out: Activity
P388 = experiment: Growth inhibition of mouse P388 cells after 48 hrs by Z1 Beckman/Coulter particle counter analysis; format: functional; settings: P388, 48 h, read-out: ED50 (the source's name)
Summary of the method: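 Mouse P388 leukemia cells were incubated 24 h in 10% horse serum/Fisher medium, then exposed 48 h to serial compound dilutions. ED50 was calculated from cell counts on a Coulter Z1 particle counter.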

[12] = Displacement of [3H]colchicine from tubulin at 1 uM after 10 mins; summary of the method: as §3
SF-268 = experiment: Growth inhibition of human SF268 cells after 48 hrs by sulforhodamine B assay; format: functional; settings: SF-268, 48 h; summary of the method: as §4
KM-20L2 = experiment: Growth inhibition of human KM20L2 cells after 48 hrs by sulforhodamine B assay; format: functional; settings: KM-20L2, 48 h; summary of the method: as §4
Micrococcus luteus = experiment: Antibacterial activity against Micrococcus luteus Presque Isle 456 by broth microdilution method; format: functional
Summary of the method: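 Broth microdilution per NCCLS bacterial (M7-A5) and yeast standards. Compounds were reconstituted in sterile DMSO and diluted in the appropriate medium just before testing. MIC is the lowest concentration giving complete inhibition of visible growth (optically clear). Assays were repeated on separate days.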

HUVEC [13] = experiment: Antiangiogenic activity in HUVEC assessed as cell growth at 0.0001 ug/ml after 24 hrs by sulforhodamine B assay relative to control; format: functional, Homo sapiens; settings: Homo sapiens, HUVEC, 24 h; read-out: Activity
HUVEC [14] = experiment: Antiangiogenic activity in HUVEC assessed as reduction of number of junctions at 0.01 ug/ml after 24 hrs by matrigel assay relative to control; format: functional; settings: Homo sapiens; summary of the method: as §1
HUVEC [15] = experiment: Antiangiogenic activity in HUVEC assessed as cell growth at 0.001 ug/ml after 24 hrs by sulforhodamine B assay relative to control; format: functional, Homo sapiens; settings: Homo sapiens, HUVEC, 24 h; read-out: Activity
Cryptococcus neoformans = experiment: Antifungal activity against Cryptococcus neoformans ATCC 90112 by broth microdilution method
BXPC-3 = experiment: Growth inhibition of human BxPC3 cells after 48 hrs by sulforhodamine B assay; format: functional; settings: BXPC-3, 48 h; summary of the method: as §4

Q: What does the source list for `COc1ccc(/C=C\c2cc(I)c(OC)c(OC)c2)cc1O` [IODOCOMBSTATIN]?
A: GI50 (SW-1736): 2200 ng/mL (≈ 5340 nM); Activity (HUVEC [1]): Active; Activity (HUVEC [2]): 75%; inhibition [3]: 100%; GI50 (NCI-H460): 0.29 ng/mL (≈ 0.704 nM); GI50 (MCF7): 0.22 ng/mL (≈ 0.534 nM); IC50 [4]: 2.5 µM; growth at 10 pg/mL (HUVEC [5]): 90%; GI50 [6]: 89 ng/mL (≈ 216 nM); GI50 (DU-145): 0.18 ng/mL (≈ 0.437 nM); Activity (HUVEC [7]): 75%; IC50 (HUVEC [8]): 0.04 ng/mL (≈ 0.097 nM); Activity (HUVEC [9]): Active; Activity (HUVEC [10]): Active; growth at 0.01 µg/mL (HUVEC [11]): 14%; EC50 (P388): 2 ng/mL (≈ 4.85 nM); inhibition [12]: 78%; GI50 (SF-268): 0.18 ng/mL (≈ 0.437 nM); GI50 (KM-20L2): 328 ng/mL (≈ 796 nM); MIC (Micrococcus luteus): 2000 ng/mL (≈ 4850 nM); growth at 0.0001 µg/mL (HUVEC [13]): 18%; Activity (HUVEC [14]): Active; growth at 0.001 µg/mL (HUVEC [15]): 14%; MIC (Cryptococcus neoformans): 64000 ng/mL (≈ 155000 nM); GI50 (BXPC-3): 48 ng/mL (≈ 116 nM)
